Test results from ChEMBL document CHEMBL1122337, “Syntheses of iron bis(pyridoxal isonicotinoylhydrazone)s and the in vivo iron-removal properties of some pyridoxal derivatives” (J Med Chem, 1983).

Experiments:
Assay type in all cases: ADME, organism-based
[1] = organism: Rattus norvegicus; assay: […] determined in urine of rat followed by […] of chelating agent; conditions: in vivo, iv
In short: (§1)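 Normal rats. Storage iron was labelled with [⁵⁹Fe]ferritin, given im as 1 mL in sterile normal saline (0.2–0.4 μCi ⁵⁹Fe/mL, 40 μg ferritin iron). The ferritin was prepared in vivo from [⁵⁹Fe]citrate in iron-dextran-loaded rats. Chelator was given separately afterwards, 40 mg im as aqueous solution. Blood, liver, spleen and kidney were gamma-counted. Stool and urine were collected separately in metabolic cages. Results are percent of injected ⁵⁹Fe.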

[2] = test system: Rattus norvegicus; assay: % distribution of the radioiron in rat spleen followed by intravenous injection of chelating agent; conditions: in vivo
[3] = test system: Rattus norvegicus; assay: % distribution of the radioiron in rat liver followed by intravenous injection of chelating agent; conditions: in vivo
[4] = test system: Rattus norvegicus; assay: % distribution of the radioiron in blood of rat followed by intravenous injection of chelating agent; conditions: in vivo
[5] = test system: Rattus norvegicus; assay: % distribution of the radioiron in rat kidney followed by intravenous injection of chelating agent; conditions: in vivo
[6] = organism: Rattus norvegicus; assay: […] determined in faces of rat followed by […] of chelating agent; conditions: in vivo, iv; in short: as §1
[7] = test system: Rattus norvegicus; assay: % excretion of radioiron determined in feces of rat followed by intravenous injection of transferrin pre-incubated with 10 mg of chelating agent; conditions: in vivo
In short: (§2)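 Normal rats. Fresh rat plasma was labelled with ⁵⁹FeCl₃ plus excess citrate (citrate:Fe >50:1; final 0.5 μCi ⁵⁹Fe/mL). It was preincubated with 10 mg chelating agent and 1 mL was injected iv. Blood (1 mL), weighed liver portions, and whole spleen and kidney were counted in a well-type gamma counter. Feces and urine were collected separately in metabolic cages. Results are percent of injected ⁵⁹Fe ± SD.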

[8] = test system: Rattus norvegicus; assay: % distribution of the radioiron in rat spleen followed by intravenous injection of transferrin pre-incubated with 10 mg of chelating agent; conditions: in vivo; in short: as §2
[9] = test system: Rattus norvegicus; assay: % distribution of the radioiron in rat liver followed by intravenous injection of transferrin preincubated with 10 mg of chelating agent; conditions: in vivo; in short: as §2
[10] = test system: Rattus norvegicus; assay: % excretion of radioiron determined in urine of rat followed by intravenous injection of transferrin preincubated with 10 mg of chelating agent; conditions: in vivo; in short: as §2
[11] = test system: Rattus norvegicus; assay: % distribution of the radioiron in blood of rats followed by intravenous injection of transferrin pre-incubated with 10 mg of chelating agent; conditions: in vivo; in short: as §2
[12] = test system: Rattus norvegicus; assay: % distribution of the radioiron in rat kidney followed by intravenous injection of transferrin pre-incubated with 10 mg of chelating agent; conditions: in vivo; in short: as §2

| Compound | Distribution [1] [%] | Distribution [2] [%] | Distribution [3] [%] | Distribution [4] [%] | Distribution [5] [%] | Distribution [6] [%] | Distribution [7] [%] | Distribution [8] [%] | Distribution [9] [%] | Distribution [10] [%] | Distribution [11] [%] | Distribution [12] [%] |
| --- | --- | --- | --- | --- | --- | --- | --- | --- | --- | --- | --- | --- |
| Cc1ncc(CO)c(/C=N/NC(N)=O)c1O | 0.09 | 1 | 82.4 | 12.3 | 0.3 | 4.1 |  |  |  |  |  |  |
| CC(=O)OCc1cnc(C)c(O)c1/C=N\NC(=O)c1ccncc1 |  |  |  |  |  |  | 10.4 | 0.6 | 15.7 | 0.8 | 31.7 | 0.8 |
| Cc1ncc(CO)c(/C=N/Nc2nc(-c3ccccc3)cs2)c1O | 0.04 | 0.6 | 66.7 | 19.6 | 0.5 | 8.2 |  |  |  |  |  |  |
| Cc1csc(N/N=C/c2c(CO)cnc(C)c2O)n1 | 0.01 | 0.8 | 60.2 | 19.1 | 0.4 | 6.5 |  |  |  |  |  |  |
| CCOC(=O)N/N=C/c1c(CO)cnc(C)c1O | 0.03 | 0.7 | 63.8 | 19 | 0.4 | 8.6 |  |  |  |  |  |  |
| Cc1ncc(CO)c(/C=N/NC(=O)OC(C)(C)C)c1O | 0.08 | 0.55 | 63.2 | 19.4 | 0.4 | 7.3 |  |  |  |  |  |  |
| Cc1ncc(CO)c(/C=N/NC(=O)c2cccnc2)c1O |  |  |  |  |  |  | 6 | 0.9 | 16.2 | 0.3 | 39.6 | 1 |
| COc1ccc(COC(=O)N/N=C/c2c(CO)cnc(C)c2O)cc1 |  |  |  |  |  |  | 3.3 | 0.6 | 14.7 | 0.02 | 27 | 0.8 |
| Cc1ncc(CO)c(/C=N/NC(=O)c2ccnc3ccccc23)c1O |  |  |  |  |  |  | 6.8 | 0.6 | 12.6 | 0.4 | 27.9 | 1 |
| CC(=O)N(O)CCCCCNC(=O)CCC(=O)N(O)CCCCCNC(=O)CCC(=O)N(O)CCCCCN [DEFEROXAMINE] | 0.08 | 0.4 | 71.3 | 1.8 | 0.3 | 15.5 | 18.7 | 0.2 | 3 | 62.9 | 7.4 | 0.6 |
| Cc1ncc(CO)c(/C=N/NC(=O)c2ccncc2)c1O [PYRIDOXAL ISONICOTINOYL HYDRAZONE] | 0.05 | 0.5 | 78.7 | 2.3 | 0.3 | 12 | 32.8 | 0.4 | 9.6 | 4.3 | 32 | 0.6 |
